Measurements collected from several papers.
Lines come from different studies, so protocols differ. Converted amounts (≈) assume the structure as drawn.
Organism: Pseudomonas aeruginosa

Structure (SMILES)	observed	technique	strain	tested at	time	endpoint	result
CC(C)(O/N=C(\C(=O)N[C@@H]1C(=O)N2C(C(=O)[O-])=C(C[n+]3ccccc3)CS[C@H]12)c1csc(N)n1)C(=O)O	microbial growth	broth dilution	ATCC27853		20 h	MIC	1 µg/mL
COc1cccc(C(=O)C#Cc2ccc(O)c(OC)c2)c1	microbial growth	absorbance		10 µM	24 h	activity vs control	87%
COc1cc(C=Nc2ccc([N+](=O)[O-])cc2)ccc1O	microbial growth	disc diffusion		2000 µg/mL	24 h	inhibition zone	14.2 mm
Cc1[nH]c(C(=O)Nc2ccc(-c3n[nH]c(=O)o3)cc2N2CCC[C@H](N)C2)c(Cl)c1Cl.Cl	microbial growth	broth dilution	ATCC27853			MIC	16 µg/mL
CC1(C)S[C@@H]2[C@H](NC(=O)[C@H](N)c3ccccc3)C(=O)N2[C@H]1C(=O)O	microbial growth	broth dilution	ATCC27853			MIC	8 µg/mL
CC(C)(O/N=C(\C(=O)N[C@@H]1C(=O)N2C(C(=O)[O-])=C(C[n+]3ccccc3)CS[C@H]12)c1csc(N)n1)C(=O)O	microbial growth	disc diffusion		2000 µg/mL	24 h	inhibition zone	9.5 mm
COc1cc(-c2[nH]nnc2C(=O)c2ccccc2)ccc1O	microbial growth	absorbance		10 µM	24 h	activity vs control	95%
C[C@H]1COc2c(N3CCN(C)CC3)c(F)cc3c(=O)c(C(=O)O)cn1c23	microbial killing		ATCC47085			MBC	7.81 µg/mL (≈ 21.6 µM)
COc1cc(C#CC(=O)c2cccc(C)c2)ccc1O	microbial growth	absorbance		10 µM	24 h	activity vs control	98%
Cc1[nH]c(C(=O)Nc2ccc(C(=O)NCC(=O)O)cc2N2CC[C@H](NC(=O)OC(C)(C)C)C2)c(Cl)c1Cl	microbial growth	broth dilution	ATCC27853			MIC	> 32 µg/mL
COc1cc(C#CC(=O)C2CCCCC2)ccc1O	microbial growth	absorbance		100 µM	24 h	activity vs control	80%
CC(C)NCC(COc1cccc2ccccc12)OC(=O)C=Cc1ccc(O)c(O)c1 (stereo not drawn)	microbial growth	broth dilution	ATCC27853			MIC	64 µg/mL
COc1cc(C#C[C@H](O)CC(C)C)ccc1O	microbial growth	absorbance		100 µM	24 h	activity vs control	98%
O=C(O)c1cn(C2CC2)c2cc(N3CCNCC3)c(F)cc2c1=O	microbial growth		ATCC27853			MIC	2 µM
O=C(C=Cc1ccc(O)c(O)c1)Oc1cccc2cccnc12	microbial growth	broth dilution	ATCC27853			MIC	4 µg/mL
CC(C)(C)OC(=O)N[C@@H]1CCN(c2cc(C(=O)NCC(=O)O)ccc2NC(=O)c2cc(Br)c(Br)[nH]2)C1	microbial growth	broth dilution	ATCC27853			MIC	> 32 µg/mL
Cc1ccccc1NC(=O)C=Cc1ccc(O)c(O)c1	microbial growth	broth dilution	ATCC27853			MIC	8 µg/mL
Cl.N[C@@H]1CCN(c2cc(C(=O)NCC(=O)O)ccc2NC(=O)c2cc(Br)c(Br)[nH]2)C1	microbial growth	broth dilution	ATCC27853			MIC	> 32 µg/mL
COc1cc(C#CC(O)c2ccccc2)ccc1O (stereo not drawn)	microbial growth	absorbance		100 µM	24 h	activity vs control	82%
Cc1[nH]c(C(=O)Nc2ccc(C(=O)NCC(=O)O)cc2N2CCN(C(=O)OC(C)(C)C)CC2)c(Cl)c1Cl	microbial growth	broth dilution	ATCC27853			MIC	> 32 µg/mL
O=C(C=Cc1ccc(O)c(O)c1)OCc1ccccc1	microbial growth	broth dilution	ATCC27853			MIC	8 µg/mL
Cc1[nH]c(C(=O)Nc2ccc(C(=O)NCc3n[nH]c(=O)o3)cc2N2CCN(C(=O)OC(C)(C)C)CC2)c(Cl)c1Cl	microbial growth	broth dilution	ATCC27853			MIC	> 32 µg/mL
C[C@@H](O)[C@H]1C(=O)N2C(C(=O)O)=C(SCCN=CN)C[C@H]12	microbial growth	disc diffusion		2000 µg/mL	24 h	inhibition zone	17 mm
COc1cc(C#CC(=O)c2ccccc2Cl)ccc1O	microbial growth	absorbance		10 µM	24 h	activity vs control	98%
CC(C)(C)OC(=O)N1CCN(c2cc(C(=O)NCC(=O)O)ccc2NC(=O)c2cc(Br)c(Br)[nH]2)CC1	microbial growth	broth dilution	ATCC27853			MIC	> 32 µg/mL
COc1cc(C#CC(=O)CC(C)C)ccc1O	microbial growth	absorbance		100 µM	24 h	activity vs control	87%
Cc1[nH]c(C(=O)Nc2ccc(C(=O)NCC(=O)O)cc2N2CC[C@@H](N)C2)c(Cl)c1Cl.Cl	microbial growth	broth dilution	ATCC27853			MIC	> 32 µg/mL
